Each block holds one molecule with its values, some of them ahead of it.
How the values were obtained:
[1] = Retention time of the compound by LC-MS analysis; type: physicochemical
Procedure, shortened: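 Separation of DPA-714 and its metabolites by LC-MS on reverse-phase Atlantis C18 column (2.1x150 mm) with electrospray ionization.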

[2] = tested on: Liver microsome; experiment: Drug level in Sprague-Dawley rat liver microsomes treated with DPA-714 after 15 to 60 mins by LC-MS/MS analysis
[3] = Retention time in baboon plasma treated with [18F]DPA-714 by radio-HPLC analysis; type: ADME, cell-free; conditions: papio anubis
Procedure, shortened: (§1)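 Isoflurane-anaesthetized baboons, 6 PET experiments. Arterial femoral plasma sampled 0-120 min and centrifuged at 4°C, then deproteinated with acetonitrile; pellet radioactivity counted and treated as metabolite. Supernatant run on radio-HPLC (C18 preparative, 0.1% TFA water/acetonitrile 20-80% over 10 min, 5 mL/min). Counts decay-corrected to injection. Parent fraction as % total; data fitted to two exponentials; mean ± sd.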

[4] = Drug metabolism in baboon urine assessed as compound remaining measured at 180 mins by radio-HPLC analysis; type: ADME, tissue-based; conditions: papio anubis, read-out: Stability
Procedure, shortened: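 Baboon urine collected by catheter at 180 min after injection. 1 mL injected directly onto the plasma radio-HPLC system (C18, 0.1% TFA water/acetonitrile gradient).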

[5] = Chemical stability of the compound in saline; type: physicochemical; conditions: buffer
[6] = Metabolic stability of the compound in baboon plasma at 20 kBq/ml at 37 degC by radio-HPLC analysis; type: ADME, cell-free; conditions: papio anubis
Procedure, shortened: (§2)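 Plasma spiked with 20 kBq/mL [18F]DPA-714, triplicate. Extracted with acetonitrile at time zero, or after incubation at 37°C (190 min for baboon plasma). Parent peak area measured by radio-HPLC.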

[7] = tested on: Plasma; experiment: Metabolic stability of the compound in Sprague-Dawley rat plasma at 20 kBq/ml at 37 degC by radio-HPLC analysis; type: ADME, cell-free; procedure, shortened: as §2
[8] = tested on: Brain; experiment: Metabolic stability of the compound in Sprague-Dawley rat brain homogenate at 37 kBq at 37 degC by radio-HPLC analysis; type: ADME, tissue-based
Procedure, shortened: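 Rat brain sonicated in 0.1 M potassium phosphate, pH 7.4, at 4°C and spiked with 37 kBq [18F]DPA-714. Aliquots extracted with acetonitrile at time zero and after 180 min at 37°C. Analysed by radio-HPLC.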

[9] = Drug recovery in baboon by SPE method; type: ADME, organism-based; conditions: papio anubis, in vivo; read-out: Drug recovery
Procedure, shortened: (§3)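 Baboon arterial plasma, five samples per animal, n=3. 200 μL diluted to 400 μL with 4% HCl and loaded on HLB SPE cartridge. Washed with water, then 35/65 acetonitrile/water; parent eluted with acetonitrile. All fractions and cartridge counted. Parent given as % of eluted radioactivity or of initial sample. Compared with radio-HPLC; mono-exponential fit.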

[10] = Metabolic stability of the compound in baboon plasma assessed as compound remaining by SPE method; type: ADME, cell-free; conditions: papio anubis; procedure, shortened: as §3
[11] = Half life in baboon by SPE method; type: ADME, organism-based; conditions: papio anubis, in vivo; procedure, shortened: as §3
[12] = Half life in baboon by radio-HPLC analysis; type: ADME, organism-based; conditions: papio anubis, in vivo; procedure, shortened: as §1
[13] = Retention time in baboon plasma by radio-HPLC analysis; type: ADME, cell-free; conditions: papio anubis; procedure, shortened: as §1
[14] = Drug metabolism in baboon assessed as compound remaining measured at 30 mins by radio-HPLC analysis; type: ADME, organism-based; conditions: papio anubis, in vivo; read-out: Stability; procedure, shortened: as §1
[15] = Drug metabolism in baboon assessed as compound remaining measured at 120 mins by radio-HPLC analysis; type: ADME, organism-based; conditions: papio anubis, in vivo; read-out: Stability; procedure, shortened: as §1
[16] = Biodistribution in baboon lung at 276 +/- 60 MBq, iv up to 90 mins by PET analysis; type: ADME, organism-based; conditions: papio anubis, in vivo, 1.5 h
Procedure, shortened: (§4)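 Whole-body PET (HR+) in male Papio anubis baboons after i.v. 276 ± 60 MBq (4.8 ± 2.1 nmol) [18F]DPA-714. 2D transmission scans for attenuation correction. 3D emission scans of 1 to 4 min per bed step, acquired up to 90 min post-injection. Uptake reported as SUVmax.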

[17] = Biodistribution in baboon heart at 276 +/- 60 MBq, iv up to 90 mins by PET analysis; type: ADME, organism-based; conditions: papio anubis, in vivo, 1.5 h; procedure, shortened: as §4
[18] = Biodistribution in baboon liver at 276 +/- 60 MBq, iv up to 90 mins by PET analysis; type: ADME, organism-based; conditions: papio anubis, in vivo, 1.5 h; procedure, shortened: as §4
[19] = Biodistribution in baboon gallbladder at 276 +/- 60 MBq, iv measured at 42 mins by PET analysis; type: ADME, organism-based, Gall bladder; conditions: papio anubis, in vivo, 0.7 h; procedure, shortened: as §4
[20] = Biodistribution in baboon spleen at 276 +/- 60 MBq, iv up to 90 mins by PET analysis; type: ADME, organism-based; conditions: papio anubis, in vivo, 1.5 h; procedure, shortened: as §4
[21] = Biodistribution in baboon kidney at 276 +/- 60 MBq, iv measured at 10 mins by PET analysis; type: ADME, organism-based; conditions: papio anubis, in vivo; procedure, shortened: as §4
[22] = Biodistribution in baboon urinary bladder at 276 +/- 60 MBq, iv up to 90 mins by PET analysis; type: ADME, organism-based; conditions: papio anubis, in vivo, 1.5 h; procedure, shortened: as §4
[23] = Biodistribution in baboon parotid gland at 276 +/- 60 MBq, iv up to 90 mins by PET analysis; type: ADME, organism-based; conditions: papio anubis, in vivo, 1.5 h; procedure, shortened: as §4
[24] = Biodistribution in baboon vertebral bodies at 276 +/- 60 MBq, iv up to 90 mins by PET analysis; type: ADME, organism-based; conditions: papio anubis, in vivo, 1.5 h; procedure, shortened: as §4
[25] = Biodistribution in baboon kidney at 276 +/- 60 MBq, iv measured at 90 mins by PET analysis; type: ADME, organism-based; conditions: papio anubis, in vivo, 1.5 h; procedure, shortened: as §4
[26] = Biodistribution in baboon duodenum at 276 +/- 60 MBq, iv by PET analysis; type: ADME, organism-based; conditions: papio anubis, in vivo; procedure, shortened: as §4
[27] = Biodistribution in Sprague-Dawley rat plasma at 32.1 +/- 2.8 MBq, iv measured at 120 mins by radio-HPLC analysis; type: ADME, organism-based; conditions: 32.1 MBq
Procedure, shortened: (§5)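 Male Sprague-Dawley rats (250-300 g) given 32.1 ± 2.8 MBq [18F]DPA-714 by tail vein and decapitated 120 min later. Brain sonicated twice in acetonitrile on ice, extracts pooled and concentrated. Plasma acetonitrile-deproteinated. Parent and radiometabolites separated by radio-HPLC (C18, 0.1% TFA water/acetonitrile gradient 20-80% B). Expressed as %ID/g. Thighbone cortex and marrow also counted. Mean ± sd of 2 experiments, 2 rats each.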

[28] = Biodistribution in Sprague-Dawley rat brain at 32.1 +/- 2.8 MBq, iv measured at 120 mins by radio-HPLC analysis; type: ADME, organism-based; conditions: 32.1 MBq; procedure, shortened: as §5
[29] = Ratio of drug level in brain to plasma in Sprague-Dawley rat at 32.1 +/- 2.8 MBq, iv measured at 120 mins by radio-HPLC analysis; type: ADME, organism-based; conditions: brain and plasma, 32.1 MBq, read-out: BPR; procedure, shortened: as §5
[30] = Biodistribution in Sprague-Dawley rat bone marrow at 32.1 +/- 2.8 MBq, iv measured at 120 mins by radio-HPLC analysis; type: ADME, organism-based; conditions: 32.1 MBq; procedure, shortened: as §5
[31] = Biodistribution in Sprague-Dawley rat thighbone cortex at 32.1 +/- 2.8 MBq, iv measured at 120 mins by radio-HPLC analysis; type: ADME, organism-based, Bone element; conditions: 32.1 MBq; procedure, shortened: as §5
[32] = Drug metabolism in baboon liver microsomes assessed as N,N-diethyl-2-(2-(4-hydroxyphenyl)-5,7-dimethylpyrazolo[1,5-a]pyrimidin-3-yl)acetamide level after 15 to 60 mins by LC-MS/MS analysis; type: ADME; conditions: papio anubis
Procedure, shortened: (§6)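 Liver microsomes (rat, baboon, or pooled human from 10 donors), 1 mg protein/mL, with DPA-714 100 µM in 0.1 M potassium phosphate, pH 7.4. Preincubated 2 min at 37°C, then started with NADPH-generating system. Run 15, 30 and 60 min; rates from 30 min. Stopped with acetonitrile, filtered, analysed by LC-MS-MS. Rates in nmol/mg/min; mean ± sd of 5 duplicate experiments.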

[33] = tested on: Liver microsome; experiment: Drug metabolism in human liver microsomes assessed as N-ethyl-2-(2-(4-(2-fluoroethoxy)phenyl)-5,7-dimethylpyrazolo[1,5-a]pyrimidin-3-yl)acetamide level after 15 to 60 mins by LC-MS/MS analysis; type: ADME; procedure, shortened: as §6
[34] = tested on: Liver microsome; experiment: Drug metabolism in human liver microsomes assessed as N,N-diethyl-2-(2-(4-(2-fluoroethoxy)phenyl)-7-(hydroxymethyl)-5-methylpyrazolo[1,5-a]pyrimidin-3-yl)acetamide level after 15 to 60 mins by LC-MS/MS analysis; type: ADME; procedure, shortened: as §6
[35] = tested on: Liver microsome; experiment: Drug metabolism in Sprague-Dawley rat liver microsomes assessed as N,N-diethyl-2-(2-(4-(2-fluoroethoxy)phenyl)-5-(hydroxymethyl)-7-methylpyrazolo[1,5-a]pyrimidin-3-yl)acetamide level after 15 to 60 mins by LC-MS/MS analysis; type: ADME; procedure, shortened: as §6
[36] = tested on: Liver microsome; experiment: Drug metabolism in Sprague-Dawley rat liver microsomes assessed as N,N-diethyl-2-(2-(4-(2-fluoroethoxy)phenyl)-6-hydroxy-5,7-dimethylpyrazolo[1,5-a]pyrimidin-3-yl)acetamide level after 15 to 60 mins by LC-MS/MS analysis; type: ADME; procedure, shortened: as §6
[37] = tested on: Liver microsome; experiment: Drug metabolism in Sprague-Dawley rat liver microsomes assessed as N-ethyl-2-(2-(4-(2-fluoroethoxy)phenyl)-5,7-dimethylpyrazolo[1,5-a]pyrimidin-3-yl)acetamide level after 15 to 60 mins by LC-MS/MS analysis; type: ADME; procedure, shortened: as §6
[38] = tested on: Liver microsome; experiment: Drug metabolism in Sprague-Dawley rat liver microsomes assessed as N,N-diethyl-2-(2-(4-(2-fluoroethoxy)phenyl)-7-(hydroxymethyl)-5-methylpyrazolo[1,5-a]pyrimidin-3-yl)acetamide level after 15 to 60 mins by LC-MS/MS analysis; type: ADME; procedure, shortened: as §6
[39] = tested on: Liver microsome; experiment: Drug metabolism in Sprague-Dawley rat liver microsomes assessed as N,N-diethyl-2-(2-(4-hydroxyphenyl)-5,7-dimethylpyrazolo[1,5-a]pyrimidin-3-yl)acetamide level after 15 to 60 mins by LC-MS/MS analysis; type: ADME; procedure, shortened: as §6
[40] = tested on: Liver microsome; experiment: Drug metabolism in Sprague-Dawley rat liver microsomes assessed as N,N-diethyl-2-(2-(4-(2-fluoroethoxy)phenyl)-5,7-bis(hydroxymethyl)pyrazolo[1,5-a]pyrimidin-3-yl)acetamide level after 15 to 60 mins by LC-MS/MS analysis; type: ADME; procedure, shortened: as §6
[41] = tested on: Liver microsome; experiment: Drug metabolism in Sprague-Dawley rat liver microsomes assessed as N-ethyl-2-(2-(4-(2-fluoroethoxy)phenyl)-5-(hydroxymethyl)-7-methylpyrazolo[1,5-a]pyrimidin-3-yl)acetamide level after 15 to 60 mins by LC-MS/MS analysis; type: ADME; procedure, shortened: as §6
[42] = Drug metabolism in baboon liver microsomes assessed as N,N-diethyl-2-(2-(4-(2-fluoroethoxy)phenyl)-7-(hydroxymethyl)-5-methylpyrazolo[1,5-a]pyrimidin-3-yl)acetamide level after 15 to 60 mins by LC-MS/MS analysis; type: ADME; conditions: papio anubis; procedure, shortened: as §6

Retention_time [1]: 14.28 min | Drug metabolism [2]: metabolite_detected
SMILES: CCN(CC)C(=O)Cc1c(-c2ccc(OCCF)cc2)nn2c(CO)cc(CO)nc12

Retention_time [3]: 8.583 min
SMILES: CCNC(=O)Cc1c(-c2ccc(OCC[18F])cc2)nn2c(C)cc(C)nc12

Retention_time [3]: 7.25 min
SMILES: CCNC(=O)Cc1c(-c2ccc(OCC[18F])cc2)nn2c(C)cc(CO)nc12

Retention_time [1]: 16.87 min | Drug metabolism [2]: metabolite_detected
SMILES: CCN(CC)C(=O)Cc1c(-c2ccc(OCCF)cc2)nn2c(C)cc(CO)nc12

remaining at 3 h [4]: < 2% | Stability [5]: Stable | Stability [6]: 190 min | Stability [7]: 180 min | Stability [8]: 180 min | recovery [9]: 94% | Stability [10]: 95% | half-life [11]: 12 min | half-life [12]: 19 min | Retention_time [13]: 10.083 min | remaining at 0.5 h [14]: 46% | remaining at 2 h [15]: 11% | SUVmax [16]: 5.67 | SUVmax [17]: 7.42 | SUVmax [18]: 6.28 | SUVmax [19]: 7.31 | SUVmax [20]: 7.57 | SUVmax [21]: 12.7 | SUVmax [22]: 6.5 | SUVmax [23]: 1.93 | SUVmax [24]: 1.99 | SUV [25]: 4.6 | Drug uptake [26]: Active | tissue uptake at 2 h [27]: 15% | tissue uptake at 2 h [28]: 85% | Kp at 2 h [29]: 11 | tissue uptake at 2 h [30]: 65% | tissue uptake at 2 h [31]: 35%
SMILES: CCN(CC)C(=O)Cc1c(-c2ccc(OCC[18F])cc2)nn2c(C)cc(C)nc12 [DPA-714 F-18]

Drug metabolism [32]: 0.64 nmol/mg/min | Drug metabolism [33]: 0.45 nmol/mg/min | Drug metabolism [34]: 0.57 nmol/mg/min | Drug metabolism [35]: 0.89 nmol/mg/min | Drug metabolism [36]: metabolite_detected | Drug metabolism [37]: 0.82 nmol/mg/min | Drug metabolism [38]: metabolite_detected | Drug metabolism [39]: metabolite_detected | Drug metabolism [40]: metabolite_detected | Drug metabolism [41]: metabolite_detected | Drug metabolism [42]: 0.46 nmol/mg/min
SMILES: CCN(CC)C(=O)Cc1c(-c2ccc(OCCF)cc2)nn2c(C)cc(C)nc12 [DPA-714]

Reference: ChEMBL document CHEMBL3525897, “Metabolism and quantification of [(18)F]DPA-714, a new TSPO positron emission tomography radioligand” (Drug Metab Dispos, 2013)
